Screening data deposited in PubChem BioAssay by several laboratories.
M1 agonist: activates the M1 muscarinic receptor | hit rate 3% among 64,000 | CHO-M1 cells, Fluo-4 calcium fluorescence, agonist mode; hits give high values | AID 626 | B-score at 10 µM;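 active = fluorescence rise, raw or as B-score row- and column-corrected plate score, outside the 99.7% band of its plate's samples, either direction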
Htt clearance: compounds clearing mutant huntingtin protein | inhibition, % at 1.5 µM | HeLa Exon1htt(103Q)mCFP, aggregate imaging; zero = plate's median compound well | hit rate 0.42% among 47,000 | AID 853;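 active = inhibition of aggregate fluorescence above about 70%, also judged a hit by eye on the cell image, limit read from the data, passing the limit was not always enough; inconclusive = no rule stated for this call; inactive = not judged a hit on image review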;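 also: cells exposed to compound for three days before fixation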
D1 mod: allosterically modulates the human D1 dopamine receptor | P21728 | HEK293 D1, CRE-luciferase, dopamine EC30 potentiation; actives deviate in either direction | B-score at 10 µM | hit rate 5.9% among 58,000 | AID 641;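 active = luminescence count or its row- and column-corrected plate score outside the 99.7% band of the plate's sample wells, on either side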
M1 antagonist: blocks the rat M1 muscarinic receptor response to acetylcholine | P08482 | CHO-M1 cells, Fluo-4 calcium, ACh EC80 antagonist mode; hits give low values | B-score at 10 µM | hit rate 3.4% among 64,000;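 active = calcium fluorescence response, raw or row-and-column corrected B-score, differing from the plate sample mean either way at a set confidence level, mostly lower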
Target sequence (P08482 whole entry, looked up): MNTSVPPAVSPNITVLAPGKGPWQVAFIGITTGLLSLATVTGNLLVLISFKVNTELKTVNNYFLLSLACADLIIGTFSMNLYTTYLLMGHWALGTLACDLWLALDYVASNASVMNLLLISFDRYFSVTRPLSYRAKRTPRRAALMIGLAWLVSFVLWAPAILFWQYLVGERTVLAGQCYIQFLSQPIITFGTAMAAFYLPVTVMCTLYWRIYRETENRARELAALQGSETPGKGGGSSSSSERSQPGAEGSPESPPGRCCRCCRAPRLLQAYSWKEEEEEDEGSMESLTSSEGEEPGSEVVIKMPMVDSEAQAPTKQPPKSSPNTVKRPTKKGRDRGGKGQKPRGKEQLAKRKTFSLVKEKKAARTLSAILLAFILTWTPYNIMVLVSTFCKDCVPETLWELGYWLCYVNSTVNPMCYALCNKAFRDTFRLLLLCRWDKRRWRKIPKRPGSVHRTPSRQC
AP ELISA ortho: orthogonal test for alternative complement pathway inhibitors. hit rate 0.08% among 62,000. Human serum alternative complement pathway, LPS-coated ELISA, C3 deposition; tested in compound mixtures. inhibition, % at 5 µM;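 active = inhibition above 30% in each of the two pooled mixtures holding the compound, so the lower value exceeds 30%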;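 also: 0% = serum in Mg-EGTA without compound and 100% = EDTA serum blank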
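Medium: diluted human serum in Mg2+-EGTA GVB++. Assay system: human serum complement alternative pathway, C3 deposition onto LPS. Also added: Plate-bound LPS. Technique: Anti-C3 ELISA, OD 450 nm. Measure: percent inhibition. Incubation: 1 h at 37 °C. Dosing: 5 µM each compound, pools of ten, 50 µM per pool.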
M1 antag conf: confirmation of rat M1 muscarinic receptor antagonists. shares compounds with M1 antagonist. AID 677. CHO-M1 cells, Fluo-4 calcium, ACh EC80 antagonism; hits give low values. hit rate 43% among 1,700. calcium response (max-min fluorescence) at 10 µM;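 active = calcium response below the same-plate mean of wells given acetylcholine alone at its 80%-effect dose, minus 3 SD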;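 also: raw fluorescence intensity difference in arbitrary instrument units and not normalized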
mGluR4 antag: selectivity test for M1 antagonists: human mGluR4 receptor. hit rate 0.9% among 1,700. shares compounds with M1 antagonist. fluorescence response (max-min) at 10 µM. CHO-mGluR4 calcium flux, Fluo-4 fluorescence, glutamate EC80; hits give low values;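 active = fluorescence response below the plate's average for near-maximal glutamate wells, less 3 SD of those wells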;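 also: raw unnormalized fluorescence span taken in the window right after glutamate addition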
* hit, by the source's call; ? = inconclusive; . = no result shown. Only some compounds are listed: those with a hit (about 9% of all), similar ones and a draw of the others.

SMILES	M1 agonist	Htt clearance	D1 mod	M1 antagonist	AP ELISA ortho	M1 antag conf	mGluR4 antag
CCN(c1ccc(C)c(C)c1)S(=O)(=O)c1c(C)[nH]c(=O)[nH]c1=O	.	6.9	.	.	.	.	.
O=C(CN1CCC(n2nnc3cc(F)ccc32)CC1)NC1CCCCC1	-0.638	.	-0.547	-3.68*	6.8	604	243
CCN1CCN(CCCNC(=O)c2cc3sccc3n2CC)CC1	-0.0312	1.5	-0.281	-1.65*	-17.1	611	231
COC(=O)c1ccc2ccn(CC(=O)NC3CCCCC3)c2c1	.	-12.9	.	.	.	.	.
CC(C)NC(=O)CN(C(=O)CCC(=O)Nc1ccccn1)c1ccc(F)c(Cl)c1	-0.0363	10.3	.	-0.182	0.0	.	.
CCC(C)NS(=O)(=O)c1cccs1 (centres undefined)	0.886	.	0.902	-3.41*	26.8	644	261
CCOc1nc(CC)nc(NC(=O)NS(=O)(=O)c2ccccc2Cl)n1	-0.241	30.3	1.06	-0.00801	14.2	.	.
Cc1ccc(NC(=O)COC(=O)C2CC2C)c(S(=O)(=O)N2CCCCC2)c1 (centres undefined)	-0.443	.	-0.659	-2.83*	13.2	645	233
CCOCCCn1c(=N)c(C(=O)NCc2ccc3c(c2)OCO3)cc2c(=O)n3ccccc3nc21	-0.15	15.4	-0.26	-2.68*	-2.0	438	226
Cc1ccccc1OCC(=O)OC(C)CN1CCN(C)CC1 (centres undefined)	0.317	.	-0.0351	-5.5*	17.2	641	246
CCCS(=O)(=O)N1CCC(C(=O)N2CCC(Cc3ccccc3)CC2)CC1	0.309	5.9	-0.0222	-0.419	15.8	.	.
Cc1ccc(Cn2ccc(NC(=O)c3cc(-c4cccs4)on3)n2)cc1	0.0127	.	-0.0438	-0.118	7.4	.	.
Cc1ccc2c(c1)N(Cc1ccncc1)C(=O)C(C)O2 (centres undefined)	-0.103	.	-0.0981	0.582	8.9	.	.
COC(=O)c1ccccc1NC(=O)CN1CCN(C23CC4CC(CC(C4)C2)C3)CC1	-0.0402	.	-0.434	-10.7*	-11.8	393*	229
Cc1ccc(N(CC(=O)Nc2ccc3c(c2)OCCO3)S(=O)(=O)c2c(C)noc2C)cc1	1.34	-8.3	-1.31	-3.02*	15.0	529	219
O=C(COC(=O)c1ccccc1Oc1ccccc1)NC1CCS(=O)(=O)C1 (centres undefined)	0.0534	.	0.381	-1.5*	-10.9	617	236
COC(=O)c1ccccc1NC(=O)CN1CCC(n2nnc3cc(F)ccc32)CC1	0.0976	24.3	.	-4.62*	7.9	594	232
COc1ccc2oc(C(=O)c3ccccc3)c(N)c2c1	.	-17.1	.	.	.	.	.
CC(=O)Cc1nsc(NC(=O)c2ccc(COc3ccccc3)o2)n1	-1.07	.	0.101	-0.000789	2.4	.	.
Cc1ccc2[nH]c(=O)c(-c3nc4cc(C)ccn4c3NCc3ccco3)cc2c1	0.0966	.	-2.48	-3.26*	11.6	412	217
COc1ccccc1C(=O)Nc1ccc(S(=O)(=O)Nc2cc(C)on2)cc1	0.51	14.1	1.01	0.93	4.6	.	.
CC(=O)N(Cc1ccccc1)c1ccc(C(=O)O)cc1	-0.264	-7.3	.	-2.03*	.	16.1*	232
Cc1ccc2c(CC(=O)Nc3ccc(N4CCN(C)CC4)cc3C)coc2c1	-1.4	.	-4.7*	-3.17*	2.5	334*	247
Nc1cccc(C(=O)O)c1	-0.193	.	-0.652	0.146	6.7	.	.
CCc1ccc(OCc2nnc(SCCN3CCOCC3)n2CC)cc1	-0.0806	.	-0.264	-3.22*	19.0	313*	240
SMILES	M1 agonist	Htt clearance	D1 mod	M1 antagonist	AP ELISA ortho	M1 antag conf	mGluR4 antag
Cc1nnc(C)c2c(C)n(Cc3ccc4c(c3)OCO4)c(C)c12	0.253	.	-0.983	-4.54*	-0.7	535*	203
O=C(NCCCn1ccnc1)Nc1cccc2ccccc12	.	13.3	.	.	.	.	.
COc1ccc2oc(C(=O)c3ccccc3)c(NC(=O)CN3CCN(C)CC3)c2c1	0.232	.	0.117	-3.21*	6.5	416	252
COc1cccc(C(c2nnnn2CCc2ccccc2)N2CCN(c3ccccc3)CC2)c1OC (centres undefined)	-0.0235	-15.6	0.0658	-0.0238	5.9	.	.
CCN(CC)CCOC(=O)c1c(C)oc2ccc(O)cc12	0.0484	33.2	-1.61	-3.31*	3.2	296*	258
COc1ccc(-c2noc(CSc3nnc(Cc4ccccc4)n3-c3cccc(C)c3)n2)cc1OC	0.134	8.8	1.46	-1.59	16.1	.	.
COc1ccc(C(=O)N2CCN(c3nc4cc(C)ccc4cc3C#N)CC2)c(OC)c1	0.109	43.0	0.182	0.121	25.2	.	.
Cc1cc(C)nc(N2CCC(C(=O)Nc3nnc(C)s3)CC2)n1	0.637	6.7	-0.00192	0.373	1.1	.	.
COc1cc2c(cc1OC)CN(Cc1cccs1)CC2	.	.	-4.56	.	-13.9	.	.
COc1cc(OC)cc(C(=O)Nc2cccc(C(C)=O)c2)c1	0.255	-17.4	-0.833	-0.596	0.4	.	.
CN(C)c1nc2ccc(OCCN3CCCCC3)cc2s1	-0.28	53.6	-3.38*	-2.98*	5.2	408*	216
O=c1ccc2cc3c([nH]c4ccc(Br)cc43)oc-2c1O	0.23	-110.7	0.512	-1.43*	8.2	629	227
COc1ccccc1N1CCN(c2nc3ccccc3nc2C(C#N)C(=O)OC(C)C)CC1 (centres undefined)	1.07	12.3	-0.763	-1.56	-4.9	.	.
Cc1ccc2nc(N3CCN(C(=O)c4cccs4)CC3)c(C#N)cc2c1	1.48	.	0.801	-2.25*	8.9	619	210
CC(C)(O)c1cn(-c2nonc2N)nn1	-0.23	.	0.738	0.623	19.0	.	.
Cc1oc(-c2ccc(Cl)cc2)nc1CN1CCC(C(=O)N2CCN(c3ccccn3)CC2)CC1	0.478	.	-0.791	-3.22*	9.4	385	236
CNC(=O)CSc1nnc(-c2cc3c(C)nn(-c4ccccc4)c3s2)n1C	0.41	5.5	0.611	0.0675	9.2	.	.
O=C(Cn1cnc2c(nnn2Cc2ccc(F)cc2)c1=O)N1CCN(c2ccccc2)CC1	-3.96	.	0.288	0.205	-1.6	.	.
CCOC(=O)N1CCC(NS(=O)(=O)c2ccc3c(c2)C(C)(C)C(=O)N3C)CC1	0.457	.	-0.227	-16.6*	13.9	579	240
CCCS(=O)(=O)N1CCCC(C(=O)NCCc2ccc(OC)c(OC)c2)C1 (centres undefined)	-0.00337	-82.4	-0.0169	0.135	-4.9	.	.
Cc1c(C#N)c(SCC(N)=O)nc2c1CCCC2	0.285	.	.	-1.96*	-11.2	648	246
O=C1CN(C(=O)CN2CCCC2)C(c2ccccc2)c2cc(Br)ccc2N1 (centres undefined)	-0.252	20.7	-0.683	-2.8*	-7.2	473	305
CCN(CC)C(=O)COc1ccc(-c2nnc(N3CCCCC3)c3ccccc23)cc1	-0.329	.	-0.59	-2.91*	11.8	531*	181
O=C(Nc1ccc(Cl)c(Cl)c1)N1CCC(N2CCCCC2)CC1	-0.148	-11.4	-0.21	-2.51*	12.1	407	208
